Bioassay records: PubChem BioAssay, several laboratories
ADAM10 inh: human ADAM10 inhibitors, primary screen, biochemical, QFRET, HTS; Disintegrin and metalloproteinase domain-containing protein 10 (Homo sapiens), O14672; recombinant ADAM10, EDANS/DABCYL FRET peptide cleavage, 3 h; inhibition, % at 7 µM; 0.62% of 370,000 active;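 active means inhibition above a per-campaign cutoff equal to the mean of compounds falling between control-based bounds plus 3 SD, cut at about 20% in these data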;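 further: 0% = DMSO wells while the 100% control is not disclosed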
Target sequence (O14672 214-748 limits assumed): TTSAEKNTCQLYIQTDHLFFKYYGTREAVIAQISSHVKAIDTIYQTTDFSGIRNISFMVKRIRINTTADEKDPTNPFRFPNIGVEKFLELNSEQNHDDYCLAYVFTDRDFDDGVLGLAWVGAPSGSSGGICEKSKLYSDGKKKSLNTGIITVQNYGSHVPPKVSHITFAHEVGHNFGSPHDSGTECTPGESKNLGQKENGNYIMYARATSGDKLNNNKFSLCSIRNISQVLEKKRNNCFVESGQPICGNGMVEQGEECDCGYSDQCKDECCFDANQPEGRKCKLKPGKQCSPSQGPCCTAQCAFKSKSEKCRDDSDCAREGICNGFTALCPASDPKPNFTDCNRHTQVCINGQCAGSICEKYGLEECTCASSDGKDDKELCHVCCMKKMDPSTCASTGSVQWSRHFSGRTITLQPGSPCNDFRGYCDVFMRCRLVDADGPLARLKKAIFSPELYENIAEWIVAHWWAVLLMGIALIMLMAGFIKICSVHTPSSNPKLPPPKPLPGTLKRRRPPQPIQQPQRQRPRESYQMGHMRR
MPTP block: mitochondrial permeability transition pore inhibitors, primary screen, biochemical, isolated mouse mitochondria, absorbance; inhibition, % at 10 µM; 1.4% of 360,000 active; Ca2+ swelling absorbance, 30 min;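 active means inhibition of 50% or more, scaled per plate between neutral and stimulator controls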;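 further: 0% = DMSO wells given calcium and 100% = 1 mM EGTA wells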
aDG glyco act: activators of alpha-DG glycosylation, primary screen, uHTS, Pro5-aDG cells, AlphaScreen. alpha-DG glycosylation AlphaScreen (IIH6); 0% Pro5, 100% B10-LARGE cell signal. activation, % at 10 µM. 0.22% of 360,000 active. AID 624168, 2012;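 active means activation of at least 8% versus controls, or a plate z-score of at least 8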;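 further: Pro5 are CHO cells carrying HIG-tagged alpha-DG that lacks glycosylation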
ADAM17 inh: ADAM17 inhibitors, primary screen, biochemical, QFRET; Disintegrin and metalloproteinase domain-containing protein 17 (Homo sapiens), P78536; 0.83% of 370,000 active; recombinant ADAM17, EDANS/DABCYL FRET peptide cleavage; inhibition, % at 6.95 µM;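 active means inhibition above the mean of compounds lying between control limits plus 3 SD, set per campaign, cut at about 8.5% in these data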;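 further: 0% = DMSO-only wells as the low control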
Hep lipid drop: inhibitors of hepatocyte lipid droplet formation, primary screen, imaging, high-throughput imaging, BODIPY stain. AML12 mouse hepatocytes, oleate lipid droplets. inhibition, % at 6.5 µM. 0.4% of 240,000 active;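 active means lipid droplet intensity inhibited by at least 50%, with more than 500 cells counted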
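Assay system: AML12 mouse liver cells | Compound: 6.5 µM single-point dosing | Schedule: Overnight exposure | Technique: Fluorescence imaging, 20x objective, two fields per well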
V-ATPase pH: regulators of yeast V-ATPase proton pumping, primary screen, pHLuorin cytosolic pH fluorescence; S. cerevisiae; response, % at 10 µM; 0.37% of 350,000 active; in the data active means response mostly above about 7.3%, no sharp cut-off; inactive means mostly below about 5.4%; further: actives read high
ADAM10 ctr: ADAM10 inhibitors, counter-screen for ADAM17 exosite inhibitor project, biochemical, FRET, human ADAM10; shares compounds with ADAM17 inh; recombinant ADAM10, EDANS/DABCYL FRET peptide cleavage, 3 h; inhibition, % at 6.95 µM; 47% of 2,900 active;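 active means mean inhibition over the triplicate runs exceeds the activity threshold set in the earlier primary screen, cut at about 20% in these data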;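 further: 0% = DMSO wells and 100% = marimastat wells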
ADAM17 confirm: ADAM17 inhibitors, hit retest, confirmation, biochemical, QFRET peptide cleavage. recombinant ADAM17, EDANS/DABCYL QFRET peptide cleavage. 65% of 2,900 active. inhibition, % at 6.95 µM. shares compounds with ADAM17 inh;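 active means mean inhibition across replicates above the hit cutoff set in the primary screen, cut at about 8.5% in these data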;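 further: 0% = DMSO wells and 100% = marimastat wells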
Active calls of the source: *. Rows were chosen to be rich in hits. Some 3.1% of all compounds tested hit in one or more screens of this group.

Screening CCN(CC)c1ccc(NC(=O)c2cc3c(C)nn(-c4ccccc4)c3s2)cc1 returned ADAM10 inh 18.7, ADAM17 inh 12.7*, ADAM10 ctr 5.9 and ADAM17 confirm 10.3*.
For COC(=O)c1cc(-c2cccc(C(F)(F)F)c2)c(=O)n2c1CCC2 the results were ADAM10 inh -20.4 and ADAM17 inh -11.0.
Screening Cc1cc(NS(=O)(=O)c2ccc(NC(=O)CSc3nnc(SCc4ccc(Cl)cc4)s3)cc2)nc(C)n1 returned ADAM10 inh -1.2 and ADAM17 inh -0.6.
For COc1ccc(C(=O)C2(C(=O)NCc3ccccc3)CC(c3ccccc3C(F)(F)F)=NO2)cc1 (stereo unspecified) the results were ADAM10 inh 12.1, ADAM17 inh 9.1*, ADAM10 ctr 21.8* and ADAM17 confirm 14.5*.
Screening CC(C)(C)OC(=O)NCCCC[C@H](NC(=O)c1nc[nH]c1C(=O)NC1CCN(C(=O)OC(C)(C)C)CC1)C(=O)OC(C)(C)C returned ADAM10 inh 16.7, MPTP block -1.5, aDG glyco act 0.2, ADAM17 inh 8.9*, Hep lipid drop -8.9, V-ATPase pH 0.9, ADAM10 ctr -10.3 and ADAM17 confirm 3.4.
For C/C(=C/c1[nH]c(N)[n+](CC2CC2)c1Cc1ccccc1)Cn1[nH]c(=O)n(-c2ccccc2)c1=O the results were ADAM10 inh -4.3 and ADAM17 inh -3.0.
Cc1ccc(-n2c(SCC(=O)N3CCCC3)nc3c(c2=O)SCC3)cc1 was read as Hep lipid drop -5.4.
For Cc1ccccc1Nc1nc(N)nc(COC(=O)CCNS(=O)(=O)c2ccccc2)n1 the results were ADAM10 inh 8.6, MPTP block -2.2, aDG glyco act -0.2, ADAM17 inh 12.1*, V-ATPase pH 1.3, ADAM10 ctr -3.1 and ADAM17 confirm 0.1.
CN1CCN(NC(=O)c2cn(-c3ccccc3)nc2-c2cccs2)CC1 was read as ADAM10 inh -2.0, MPTP block 0.9, aDG glyco act 0.3, ADAM17 inh -0.5, Hep lipid drop 11.6 and V-ATPase pH 1.4.
`Clc1ccc(-n2c(SCc3cccc4ccccc34)nnc2-c2ccccn2)cc1` gave ADAM10 inh 10.3, ADAM17 inh 11.2*, ADAM10 ctr 26.6* and ADAM17 confirm 14.1*.
For O=C(Nc1ccccc1)Nc1ccccc1 the results were ADAM10 inh 1.3, MPTP block -0.4, aDG glyco act -0.1, ADAM17 inh -0.4 and V-ATPase pH -1.6.
`Cc1cccc(CSCCNC(=O)c2ccc(N(C)S(=O)(=O)c3ccccc3)cc2)c1` gave ADAM10 inh 19.4, MPTP block 5.3, aDG glyco act 0.1, ADAM17 inh 10.5*, V-ATPase pH 3.9, ADAM10 ctr 23.4* and ADAM17 confirm 11.6*.
Screening O=C(COC(=O)c1ccco1)Nc1ccc2c(c1)OCO2 returned ADAM10 inh 1.9, MPTP block 0.6, aDG glyco act 0.3, ADAM17 inh 9.6*, V-ATPase pH 0.1, ADAM10 ctr -9.6 and ADAM17 confirm -6.2.
O=C(c1ccc(N2CCOCC2)c([N+](=O)[O-])c1)N1CCCCC1 was read as ADAM10 inh -6.2, MPTP block 0.2, aDG glyco act 0.8, ADAM17 inh -1.4, Hep lipid drop 16.0 and V-ATPase pH -1.1.
`O=C(NC1CCc2ccccc21)c1cc(-c2ccc(Cl)cc2)nc2ccccc12` (stereo unspecified) gave ADAM10 inh -7.9 and ADAM17 inh -2.9.
COc1ccc(S(=O)(=O)NCC(c2ccco2)N2CCc3ccccc32)cc1 (stereo unspecified) was read as ADAM10 inh 18.3, MPTP block 1.2, aDG glyco act 0.0, ADAM17 inh 14.1*, V-ATPase pH -0.7, ADAM10 ctr 18.1 and ADAM17 confirm 12.4*.
`COc1ccc(Nc2nc(C)c(-c3ccccc3)s2)cc1` gave ADAM10 inh 8.6, MPTP block 3.6, aDG glyco act -0.3, ADAM17 inh 9.1*, Hep lipid drop 2.0, V-ATPase pH -2.1, ADAM10 ctr -16.4 and ADAM17 confirm 1.2.
Screening COc1ccccc1/C=N\NC(=O)c1cccc(S(=O)(=O)N(C)C)c1 returned ADAM10 inh -7.7 and ADAM17 inh -3.1.
For Cc1ccc(OCc2nnc(SCC(=O)Nc3cccc4ccccc34)n2Cc2ccco2)cc1 the results were ADAM10 inh 16.8, ADAM17 inh 10.0*, ADAM10 ctr 38.8* and ADAM17 confirm 19.3*.
Screening CCOc1ccc(NC(=O)CN2CCN(c3ccc(F)cc3)CC2)cc1S(=O)(=O)N1CCCC1 returned ADAM10 inh -0.9, MPTP block 0.7, aDG glyco act 0.1, ADAM17 inh 10.5*, V-ATPase pH -1.2, ADAM10 ctr 2.4 and ADAM17 confirm 4.5.
CCOc1ccc(NC(=O)CSc2nnc(-c3n[nH]c4c3CCC4)n2N)cc1 was read as ADAM10 inh -1.4 and ADAM17 inh 0.5.
For CCNC(=O)OCCN1C(=O)CCC12CCC(c1ccc(Cl)cc1)CC2 (stereo unspecified) the results were ADAM10 inh -2.4 and ADAM17 inh -3.3.
Screening COc1ccc(-c2nc(-c3ccccc3)c(-c3cc([N+](=O)[O-])ccc3C)[nH]2)cc1OC returned ADAM10 inh -1.2, MPTP block 0.1, aDG glyco act 1.3, ADAM17 inh -1.0, Hep lipid drop 19.9 and V-ATPase pH -1.5.
